# From ChEMBL document CHEMBL4811241, “Revisiting Pyrazolo[3,4-d]pyrimidine Nucleosides as Anti-Trypanosoma cruzi and Antileishmanial Agents” (J Med Chem, 2021)
# Experiments:
# [1] = test system: Leishmania infantum; assay: Antileishmanial activity against amastigote form of Leishmania infantum MHOM/MA(BE)/67 infected in Swiss mouse peritoneal macrophages assessed as reduction in parasite growth treated at 2 hrs post-infection and measured after 5 days by Giemsa staining based microscopic analysis; format: functional, organism-based; conditions: MHOM/MA(BE)/67, Peritoneal macrophage
# Summary of the method: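 Swiss mouse peritoneal macrophages, harvested after 2-day potato-starch stimulation, infected 48 h after plating; compounds added 2 h post-infection.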
# [2] = test system: Trypanosoma cruzi; assay: Antitrypanosomal activity against nifurtimox-sensitive Trypanosoma cruzi Tulahuen CL2 infected in human MRC-5 SV2 cells assessed as inhibition of parasite growth measured after 7 days by spectrophotometric analysis; format: functional, organism-based; conditions: Tulahuen CL2, MRC-5 SV2, 168 h
# [3] = Cytotoxicity against human MRC-5 SV2 cells assessed as reduction in cell growth measured after 3 days by resazurin dye based fluorometric analysis; conditions: time 3 day
# [4] = Selectivity index, ratio of CC50 for human MRC-5 SV2 cells to IC50 for antitrypanosomal activity against nifurtimox-sensitive Trypanosoma cruzi Tulahuen CL2 infected in human MRC-5 SV2 cells; format: toxicity, cell-based; conditions: read-out: Ratio CC50/IC50
# Summary of the method: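 Ratio of MRC-5SV2 CC50 (3-day resazurin assay) to IC50 against T. cruzi amastigotes in MRC-5SV2 cells (7-day CPRG assay).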
# [5] = Cytotoxicity against Swiss mouse peritoneal macrophages assessed as cell detachment, lysis and granulation measured after 5 days by microscopic analysis; format: cell-based, Peritoneal macrophage; conditions: time 5 day
# Summary of the method: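 Scored within the Leishmania macrophage assay over 5 days: detachment, lysis and granulation judged semi-quantitatively by microscopy across at least 500 cells. CC50 derived from % reduction in normal cells versus untreated wells.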
Structure (SMILES),IC50 [1],IC50 [2],CC50 at 72 h [3],selectivity ratio [4],CC50 at 120 h [5]
CCCCCCCCCCCCCCCCOP(=O)([O-])OCC[N+](C)(C)C [MILTEFOSINE],7.47 µM,,,,
Nc1ncnc2c1c(-c1ccc(Cl)c(Cl)c1)nn2[C@@H]1O[C@H](CO)[C@@H](O)[C@H]1O,> 64 µM,2.82 µM,> 64 µM,> 23,> 64 µM
COc1ccc(-c2nn([C@@H]3O[C@H](CO)[C@@H](O)[C@H]3O)c3ncnc(N)c23)cc1,> 64 µM,18.2 µM,> 64 µM,> 4,> 64 µM
O=c1[nH]cnc2c1c(Br)nn2[C@@H]1O[C@H](CO)[C@@H](F)[C@H]1O,> 64 µM,> 64 µM,> 64 µM,,> 64 µM
Cn1cc(-c2nn([C@@H]3O[C@H](CO)[C@@H](O)[C@H]3O)c3ncnc(N)c23)cn1,> 64 µM,45.3 µM,> 64 µM,> 1,> 64 µM
Nc1ncnc2c1c(C1CC1)nn2[C@@H]1O[C@H](CO)[C@@H](O)[C@H]1O,> 64 µM,> 64 µM,> 64 µM,,> 64 µM
Nc1ncnc2c1c(-c1ccc(Cl)c(C(F)(F)F)c1)nn2[C@@H]1O[C@H](CO)[C@@H](O)[C@H]1O,> 64 µM,43.8 µM,> 64 µM,> 1,> 64 µM
Nc1ncnc2c1c(-c1ccc(OC(F)(F)F)cc1)nn2[C@@H]1O[C@H](CO)[C@@H](O)[C@H]1O,> 64 µM,15.6 µM,> 64 µM,> 4,> 64 µM
Nc1ncnc2c1c(-c1ccc(Cl)c(F)c1)nn2[C@@H]1O[C@H](CO)[C@@H](O)[C@H]1O,> 64 µM,1.19 µM,> 64 µM,> 54,> 64 µM
Cc1csc(-c2nn([C@@H]3O[C@H](CO)[C@@H](O)[C@H]3O)c3ncnc(N)c23)c1,> 64 µM,32 µM,> 64 µM,> 2,> 64 µM
O=c1[nH]cnc2c1c(Br)nn2[C@@H]1O[C@H](CO)C[C@H]1O,> 64 µM,> 64 µM,> 64 µM,,> 64 µM
Nc1ncnc2c1c(-c1cccs1)nn2[C@@H]1O[C@H](CO)[C@@H](O)[C@H]1O,> 64 µM,10.4 µM,32 µM,3,> 64 µM
Nc1ncnc2c1c(-c1ccc(Cl)s1)nn2[C@@H]1O[C@H](CO)[C@@H](O)[C@H]1O,> 64 µM,2.56 µM,47.3 µM,14,> 64 µM
Cc1cc(-c2nn([C@@H]3O[C@H](CO)[C@@H](O)[C@H]3O)c3ncnc(N)c23)ccc1Cl,> 64 µM,0.81 µM,> 64 µM,> 79,> 64 µM
O=c1[nH]cnc2c1cnn2[C@@H]1O[C@H](CO)C[C@H]1O,> 64 µM,> 64 µM,> 64 µM,,> 64 µM
CC(C)c1nn([C@@H]2O[C@H](CO)[C@@H](O)[C@H]2O)c2ncnc(N)c12,> 64 µM,> 64 µM,10.6 µM,< 1,> 64 µM
CCc1nn([C@@H]2O[C@H](CO)[C@@H](O)[C@H]2O)c2ncnc(N)c12,> 64 µM,> 64 µM,> 64 µM,,> 64 µM
Nc1ncnc2c1c(Oc1ccc(Cl)cc1)nn2[C@@H]1O[C@H](CO)[C@@H](O)[C@H]1O,> 64 µM,> 64 µM,> 64 µM,,> 64 µM
Nc1ncnc2c1cnn2[C@@H]1O[C@H](CO)[C@@H](F)[C@H]1O,> 64 µM,> 64 µM,> 64 µM,,> 64 µM
Nc1ncnc2c1c(N1CCCC1)nn2[C@@H]1O[C@H](CO)[C@@H](O)[C@H]1O,> 64 µM,> 64 µM,> 64 µM,,> 64 µM
Cc1cc(Cl)ccc1-c1nn([C@@H]2O[C@H](CO)[C@@H](O)[C@H]2O)c2ncnc(N)c12,> 64 µM,3.76 µM,> 64 µM,> 17,> 64 µM
Nc1ncnc2c1c(-c1ccc(F)c(Cl)c1)nn2[C@@H]1O[C@H](CO)[C@@H](O)[C@H]1O,> 64 µM,4.66 µM,> 64 µM,> 14,> 64 µM
CC(C)(C)c1ccc(-c2nn([C@@H]3O[C@H](CO)[C@@H](O)[C@H]3O)c3ncnc(N)c23)cc1,> 64 µM,> 64 µM,> 64 µM,,> 64 µM

Structure (SMILES),IC50 [1],IC50 [2],CC50 at 72 h [3],selectivity ratio [4],CC50 at 120 h [5]
O=c1[nH]cnc2c1cnn2[C@@H]1O[C@H](CO)[C@@H](F)[C@H]1O,> 64 µM,> 64 µM,> 64 µM,,> 64 µM
COc1cc(-c2nn([C@@H]3O[C@H](CO)[C@@H](O)[C@H]3O)c3ncnc(N)c23)ccc1Cl,> 64 µM,1.14 µM,> 64 µM,> 56,> 64 µM
Nc1ncnc2c1c(-c1cc(F)c(Cl)c(F)c1)nn2[C@@H]1O[C@H](CO)[C@@H](O)[C@H]1O,> 64 µM,1.33 µM,> 64 µM,> 17,> 64 µM
Nc1ncnc2c1cnn2[C@@H]1O[C@H](CO)C[C@H]1O,> 64 µM,> 64 µM,> 64 µM,,> 64 µM
Nc1ncnc2c1c(C(=O)NCc1ccccc1)nn2[C@@H]1O[C@H](CO)[C@@H](O)[C@H]1O,> 64 µM,> 64 µM,> 64 µM,,> 64 µM
Oc1ncnc2[nH]nc(Br)c12,> 64 µM,> 64 µM,> 64 µM,,> 64 µM
Nc1ncnc2c1c(Br)nn2[C@@H]1O[C@H](CO)C[C@H]1O,> 64 µM,38.5 µM,2.2 µM,,> 64 µM
Nc1ncnc2c1c(-c1ccccc1)nn2[C@@H]1O[C@H](CO)[C@@H](O)[C@H]1O,> 64 µM,13.1 µM,> 64 µM,> 5,> 64 µM
Nc1ncnc2c1c(C(F)(F)F)nn2[C@@H]1O[C@H](CO)[C@@H](O)[C@H]1O,> 64 µM,27 µM,13.3 µM,< 1,> 64 µM
N#Cc1ccc(-c2nn([C@@H]3O[C@H](CO)[C@@H](O)[C@H]3O)c3ncnc(N)c23)cc1,> 64 µM,32 µM,> 64 µM,> 2,> 64 µM
Nc1ncnc2c1c(-c1ccc(Cl)cc1)nn2[C@@H]1O[C@H](CO)C[C@H]1O,> 64 µM,1.04 µM,> 64 µM,> 61,> 64 µM
O=c1[nH]cnc2c1c(Br)nn2[C@@H]1O[C@H](CO)[C@@H](O)[C@H]1O,> 64 µM,> 64 µM,> 64 µM,,> 64 µM
Nc1ncnc2c1c(CN1CCOCC1)nn2[C@@H]1O[C@H](CO)[C@@H](O)[C@H]1O,> 64 µM,> 64 µM,> 64 µM,,> 64 µM
CNC(=O)c1nn([C@@H]2O[C@H](CO)[C@@H](O)[C@H]2O)c2ncnc(N)c12,> 64 µM,4 µM,> 64 µM,16,> 64 µM
Nc1ncnc2c1c(-c1ccc(F)c(F)c1)nn2[C@@H]1O[C@H](CO)[C@@H](O)[C@H]1O,> 64 µM,4.24 µM,> 64 µM,> 15,> 64 µM
Nc1ncnc2c1c(C(=O)N1CCCC1)nn2[C@@H]1O[C@H](CO)[C@@H](O)[C@H]1O,> 64 µM,> 64 µM,> 64 µM,,> 64 µM
Nc1ncnc2c1c(Br)nn2[C@H]1C[C@H](O)[C@@H](CO)O1,> 64 µM,53.2 µM,24.9 µM,,> 64 µM
Nc1ncnc2c1c(-c1ccc(F)cc1)nn2[C@@H]1O[C@H](CO)[C@@H](O)[C@H]1O,> 64 µM,3.36 µM,> 64 µM,> 19,> 64 µM
Nc1ncnc2c1c(-c1nnn[nH]1)nn2[C@@H]1O[C@H](CO)[C@@H](O)[C@H]1O,> 64 µM,> 64 µM,> 64 µM,,> 64 µM
N#Cc1cc(-c2nn([C@@H]3O[C@H](CO)[C@@H](O)[C@H]3O)c3ncnc(N)c23)ccc1Cl,> 64 µM,> 64 µM,> 64 µM,,> 64 µM
Nc1ncnc2c1cnn2[C@H]1C[C@H](O)[C@@H](CO)O1,> 64 µM,> 64 µM,> 64 µM,,> 64 µM
N#Cc1cc(-c2ccc(-c3nn([C@@H]4O[C@H](CO)[C@@H](O)[C@H]4O)c4ncnc(N)c34)cc2C#N)ccc1Cl,> 64 µM,> 64 µM,> 64 µM,,> 64 µM
